Test results taken from article PMC10427982 (eBioMedicine, 2023).
Marks after values point to notes of the source that are not given here.

How the values were obtained:
[1] = system: human airway epithelial cells (HAE); details: cited from earlier work
[2] = after remdesivir 30 mg/kg i.v.; cited from earlier work
[3] = Multisite microdialysis pharmacokinetics after molnupiravir; type: in vivo, rat
Method in brief: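 Pregnant Sprague–Dawley rats at gestation day 16 (300 ± 50 g), fasted 12 h and anaesthetised with urethane 1 g/kg i.p. Test compound in normal saline given alone via femoral vein catheter. Unbound drug and metabolite sampled by microdialysis in jugular vein, fetus, placenta and amniotic fluid, perfused with citrate-dextrose solution. Dialysates every 20 min over 6 h, UHPLC-MS/MS. Ratios taken as AUC quotients ×100%. n = 6, mean ± SEM.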

[4] = Multisite microdialysis pharmacokinetics after molnupiravir; type: in vivo, rat; remark: listed apart in the source
Method in brief: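 Pregnant Sprague–Dawley rats (gestation day 16, 300 ± 50 g), fasted 12 h, under urethane anaesthesia (1 g/kg i.p.). Test compound in normal saline, with the ENT inhibitor in 10% DMSO/90% PEG-400, given together via the femoral vein. Microdialysis probes sit in the jugular vein, fetus, placenta and amniotic fluid, perfused with ACD solution. Dialysates are collected every 20 min for 6 h and assayed by UHPLC-MS/MS. n = 6, mean ± SEM.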

[5] = cited from earlier work
[6] = animal models; cited from earlier work
human ENT2 = details: cited from earlier work
[7] = lactating rats administered molnupiravir; cited from earlier work
human ENT1 = details: cited from earlier work
[8] = single and multiple doses; cited from earlier work
[9] = blood, molnupiravir 100 mg/kg i.v. alone
[10] = female, Sprague-Dawley, rat, amniotic fluid dialysate, iv, 100 mg/kg
[11] = female, Sprague-Dawley, rat, blood dialysate, iv, 100 mg/kg
[12] = female, Sprague-Dawley, rat, fetus dialysate, iv, 100 mg/kg
[13] = female, Sprague-Dawley, rat, placenta dialysate, iv, 100 mg/kg
[14] = female, Sprague-Dawley, rat, amniotic fluid, iv, 100 mg/kg, with NBMPR (ENT inhibitor) 10 mg/kg i.v., co-administered
[15] = female, Sprague-Dawley, rat, blood, iv, 100 mg/kg, with NBMPR (ENT inhibitor) 10 mg/kg i.v., co-administered
[16] = female, Sprague-Dawley, rat, fetus, iv, 100 mg/kg, with NBMPR (ENT inhibitor) 10 mg/kg i.v., co-administered
[17] = female, Sprague-Dawley, rat, placenta, iv, 100 mg/kg, with NBMPR (ENT inhibitor) 10 mg/kg i.v., co-administered
[18] = placenta, + NBMPR 10 mg/kg i.v.
[19] = amniotic fluid, molnupiravir 100 mg/kg i.v. alone
[20] = fetus, molnupiravir 100 mg/kg i.v. alone
[21] = placenta, molnupiravir 100 mg/kg i.v. alone
[22] = amniotic fluid, + NBMPR 10 mg/kg i.v.

## N#C[C@@]1(c2ccc3c(N)ncnn23)O[C@H](CO)[C@@H](O)[C@H]1O [GS-441524]
[1]
  EC50: 0.18 µM
[2]
  Transfer ratio from mother to amniotic fluid: 0.71 ± 0.19
  Transfer ratio from mother to fetus: 0.51 ± 0.18
  Transfer ratio from mother to placenta: 0.35 ± 0.09

## CC(C)C(=O)OC[C@H]1O[C@@H](n2ccc(NO)nc2=O)[C@H](O)[C@@H]1O [Molnupiravir]
[3]; blood, molnupiravir 100 mg/kg i.v.
  Time up to which detected: up to 200 min
[3]; [9]
  CL: 1.313 ± 0.179 L/h/kg
[3]; conceptus, molnupiravir 100 mg/kg i.v.
  Time for the maximum concentration in the conceptus: approximately 40 min
[3]; female, Sprague-Dawley, rat, amniotic fluid (relative to blood), iv, 100 mg/kg
  Kp: 0.05 ± 0.01
[3]; female, Sprague-Dawley, rat, amniotic fluid dialysate, intravenous, 100 mg/kg
  concentration at 60 min: 0.00148 µg/mL
[3]; [10]
  AUC(0-inf): 4.66 µg·h/mL
  Cmax: 2.11 ± 0.38 µg/mL
  half-life: 13.8 ± 2.88 h
[3]; female, Sprague-Dawley, rat, amniotic fluid, iv, 100 mg/kg
  MRT: 1.73 h
[3]; female, Sprague-Dawley, rat, blood dialysate, intravenous, 100 mg/kg
  concentration at 140 min: 0.0182 µg/mL
[3]; [11]
  AUC(0-inf): 61.6 µg·h/mL
  Cmax: 219 ± 42.3 µg/mL
  half-life: 0.183 ± 0.0333 h
[3]; female, Sprague-Dawley, rat, blood, iv, 100 mg/kg
  MRT: 0.267 h
[3]; female, Sprague-Dawley, rat, fetus (relative to blood), iv, 100 mg/kg
  Kp: 0.03 ± 0.01
[3]; female, Sprague-Dawley, rat, fetus dialysate, intravenous, 100 mg/kg
  concentration at 140 min: 0.00302 µg/mL
[3]; [12]
  AUC(0-inf): 3.31 µg·h/mL
  Cmax: 3.54 ± 1.32 µg/mL
  half-life: 0.483 ± 0.0833 h
[3]; female, Sprague-Dawley, rat, fetus, iv, 100 mg/kg
  MRT: 0.7 h
[3]; female, Sprague-Dawley, rat, placenta (relative to blood), iv, 100 mg/kg
  Kp: 0.02 ± 0.009
[3]; female, Sprague-Dawley, rat, placenta dialysate, intravenous, 100 mg/kg
  concentration at 80 min: 0.0151 µg/mL
[3]; [13]
  AUC(0-inf): 2.42 µg·h/mL
  Cmax: 2.56 ± 0.73 µg/mL
  half-life: 1 ± 0.417 h
[3]; female, Sprague-Dawley, rat, placenta, iv, 100 mg/kg
  MRT: 1.17 h
[3]; molnupiravir 100 mg/kg i.v.
  Time within which metabolized to NHC: ≤ 20 min
[4]; [14]
  AUC(0-inf): 2.77 µg·h/mL
  Cmax: 2.14 ± 0.64 µg/mL
  MRT: 1.47 h
  half-life: 3.12 ± 0.833 h
[4]; [15]
  AUC(0-inf): 49.6 µg·h/mL
  Cmax: 261 ± 111 µg/mL
  MRT: 0.283 h
  clearance: 3.55 ± 1.35 L/h/kg
  half-life: 0.2 ± 0.0167 h
[4]; [16]
  AUC(0-inf): 1.65 µg·h/mL
  Cmax: 2.41 ± 0.18 µg/mL
  MRT: 0.833 h
  half-life: 0.433 ± 0.1 h
[4]; [17]
  AUC(0-inf): 1.88 µg·h/mL
  Cmax: 1.02 ± 0.19 µg/mL
  half-life: 3 ± 1.42 h
[4]; [18]
  MRT: 3.95 ± 1.48 h
[5]; 500 mg/kg
  Fetal finding at lower dose: decreased fetal body weight
[5]; 1000 mg/kg
  Fetal finding at high dose: internal and skeletal malformations of the fetus
[5]
  NOAEL for maternal and developmental toxicity: 250 mg/kg
[5]; pregnant rat model
  Finding at doses eight times the normal dose / expected exposure: developmental toxicity
[6]
  Increase of the bioavailability of NHC: more than 90%

## O=c1nc(NO)ccn1[C@@H]1O[C@H](CO)[C@@H](O)[C@H]1O [NHC, β-D-N4-hydroxycytidine]
Human ENT2
  Interaction with transporter: interacts
[3]; amniotic fluid dialysate, 60 min after administration
  Concentration in dialysate sample (representative chromatogram): 0.01005 µg/mL
[3]; [19]
  AUCtissue/AUCblood (biodistribution ratio): 0.19 ± 0.03
  Cmax: 4.78 ± 0.83 ^b μg/mL
  MRT: 2.82 ± 0.13 h
  Tmax: 150 ± 33 min
  t1/2: 148 ± 52 ^b min
[3]; blood dialysate, 140 min after molnupiravir 100 mg/kg i.v.
  Concentration in dialysate sample (representative chromatogram): 0.96 µg/mL
[3]; [9]
  Cmax: 116.5 ± 3.87 µg/mL
  MRT: 0.95 ± 0.1 h
  Tmax: 40 min
  t1/2: 45 ± 5 min
[3]; dialysates of all organs
  Time post-administration until which detected: 360 min
[3]; fetus dialysate, collected at 140 min
  Concentration in dialysate sample (representative chromatogram): 0.185 µg/mL
[3]; [20]
  AUCtissue/AUCblood (biodistribution ratio): 0.29 ± 0.11
  Cmax: 7.20 ± 2.10 ^b μg/mL
  MRT: 2.62 ± 0.167 h
  Tmax: 123 ± 11 ^b min
  t1/2: 492 ± 305 ^b min
[3]; placenta dialysate, 80 min after administration
  Concentration in dialysate sample (representative chromatogram): 0.1262 µg/mL
[3]; [21]
  AUCtissue/AUCblood (biodistribution ratio): 0.09 ± 0.01
  Cmax: 2.98 ± 0.42 ^b μg/mL
  MRT: 2.6 ± 0.167 h
  Tmax: 90 ± 16 min
  t1/2: 138 ± 18 ^b min
[3]; range over fetus, placenta, amniotic fluid
  Transfer ratio across the blood-placenta barrier: 9–29%
[4]; [22]
  AUCtissue/AUCblood (biodistribution ratio): 0.19 ± 0.05
  Cmax: 4.21 ± 0.44 ^d μg/mL
  MRT: 4.9 ± 1.28 h
  Tmax: 100 ± 14 ^d min
  t1/2: 181 ± 56 ^d min
[4]; blood, + NBMPR 10 mg/kg i.v.
  Cmax: 97.26 ± 24.95 µg/mL
  MRT: 0.933 ± 0.1 h
  t1/2: 66 ± 3 min
[4]; fetus, + NBMPR 10 mg/kg i.v.
  AUCtissue/AUCblood (biodistribution ratio): 0.27 ± 0.07
  Cmax: 4.69 ± 1.92 ^d μg/mL
  MRT: 12.7 ± 4.25 h
  Tmax: 93 ± 16 ^d min
  t1/2: 507 ± 178 ^d min
[4]; [18]
  AUCtissue/AUCblood (biodistribution ratio): 0.14 ± 0.06
  Cmax: 2.95 ± 0.97 ^d μg/mL
  MRT: 4.18 ± 1.08 h
  Tmax: 106 ± 12 ^d min
  t1/2: 157 ± 56 ^d min
[7]
  Detection in plasma of nursing pups: can be detected
Human ENT1
  Interaction with transporter: interacts
[8]
  Median Tmax in plasma: 1 h
[6]
  Bioavailability: poor bioavailability
